pKi: −log10 of the molar value.
Legend:
Spleen [1] = assay: Biodistribution in ICR mouse spleen at 5 to 10 uCi, iv after 30 mins; format: ADME, organism-based; conditions: in vivo, 0.5 h
Summary of the method: (§1)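 Male ICR mice (22–25 g) under isoflurane anesthesia; [125I] or [18F] tracer (5–10 μCi) in 0.15 mL of 0.1% bovine serum albumin solution injected into the tail vein. Groups of n = 3 per time point, killed by cervical dislocation. Organs removed, weighed and gamma-counted against diluted aliquots of injected dose, giving % dose/organ and % ID/g. Total blood activity assumed as 7% of body weight.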

Brain [2] = assay: Biodistribution in ICR mouse brain at 5 to 10 uCi, iv after 30 mins; format: ADME, organism-based; conditions: in vivo, 0.5 h; summary of the method: as §1
Spleen [3] = assay: Biodistribution in ICR mouse spleen at 5 to 10 uCi, iv after 2 mins; format: ADME, organism-based; conditions: in vivo; summary of the method: as §1
Zone of skin [4] = assay: Biodistribution in ICR mouse skin at 5 to 10 uCi, iv after 2 hrs; format: ADME, organism-based; conditions: in vivo; summary of the method: as §1
Liver [5] = assay: Biodistribution in ICR mouse liver at 5 to 10 uCi, iv after 30 mins; format: ADME, organism-based; conditions: in vivo, 0.5 h; summary of the method: as §1
Kidney [6] = assay: Biodistribution in ICR mouse kidney at 5 to 10 uCi, iv after 1 hr; format: ADME, organism-based; conditions: in vivo; summary of the method: as §1
Muscle tissue [7] = assay: Biodistribution in ICR mouse muscle at 5 to 10 uCi, iv after 2 mins; format: ADME, organism-based; conditions: in vivo; summary of the method: as §1
Blood [8] = assay: Biodistribution in ICR mouse blood at 5 to 10 uCi, iv after 30 mins; format: ADME, organism-based; conditions: in vivo, 0.5 h; summary of the method: as §1
Zone of skin [9] = assay: Biodistribution in ICR mouse skin at 5 to 10 uCi, iv after 30 mins; format: ADME, organism-based; conditions: in vivo, 0.5 h; summary of the method: as §1
Lung [10] = assay: Biodistribution in ICR mouse lung at 5 to 10 uCi, iv after 2 hrs; format: ADME, organism-based; conditions: in vivo; summary of the method: as §1
Blood [11] = assay: Biodistribution in ICR mouse blood at 5 to 10 uCi, iv after 2 hrs; format: ADME, organism-based; conditions: in vivo; summary of the method: as §1
Thyroid gland [12] = assay: Biodistribution in ICR mouse thyroid at 5 to 10 uCi, iv after 30 mins; format: ADME, organism-based; conditions: in vivo, 0.5 h; summary of the method: as §1
Zone of skin [13] = assay: Biodistribution in ICR mouse skin at 5 to 10 uCi, iv after 2 mins; format: ADME, organism-based; conditions: in vivo; summary of the method: as §1
Brain [14] = assay: Biodistribution in ICR mouse brain at 5 to 10 uCi, iv after 2 mins; format: ADME, organism-based; conditions: in vivo; summary of the method: as §1
Kidney [15] = assay: Biodistribution in ICR mouse kidney at 5 to 10 uCi, iv after 2 mins; format: ADME, organism-based; conditions: in vivo; summary of the method: as §1
Lung [16] = assay: Biodistribution in ICR mouse lung at 5 to 10 uCi, iv after 1 hr; format: ADME, organism-based; conditions: in vivo; summary of the method: as §1
Heart [17] = assay: Biodistribution in ICR mouse heart at 5 to 10 uCi, iv after 2 mins; format: ADME, organism-based; conditions: in vivo; summary of the method: as §1
Spleen [18] = assay: Biodistribution in ICR mouse spleen at 5 to 10 uCi, iv after 2 hrs; format: ADME, organism-based; conditions: in vivo; summary of the method: as §1
Blood [19] = assay: Biodistribution in ICR mouse blood at 5 to 10 uCi, iv after 1 hr; format: ADME, organism-based; conditions: in vivo; summary of the method: as §1
Zone of skin [20] = assay: Biodistribution in ICR mouse skin at 5 to 10 uCi, iv after 1 hr; format: ADME, organism-based; conditions: in vivo; summary of the method: as §1
Heart [21] = assay: Biodistribution in ICR mouse heart at 5 to 10 uCi, iv after 2 hrs; format: ADME, organism-based; conditions: in vivo; summary of the method: as §1
Brain [22] = assay: Biodistribution in ICR mouse brain at 5 to 10 uCi, iv after 1 hr; format: ADME, organism-based; conditions: in vivo; summary of the method: as §1
Brain [23] = assay: Biodistribution in ICR mouse brain at 5 to 10 uCi, iv after 2 hrs; format: ADME, organism-based; conditions: in vivo; summary of the method: as §1
Liver [24] = assay: Biodistribution in ICR mouse liver at 5 to 10 uCi, iv after 2 hrs; format: ADME, organism-based; conditions: in vivo; summary of the method: as §1
Thyroid gland [25] = assay: Biodistribution in ICR mouse thyroid at 5 to 10 uCi, iv after 2 mins; format: ADME, organism-based; conditions: in vivo; summary of the method: as §1
Muscle tissue [26] = assay: Biodistribution in ICR mouse muscle at 5 to 10 uCi, iv after 2 hrs; format: ADME, organism-based; conditions: in vivo; summary of the method: as §1
Liver [27] = assay: Biodistribution in ICR mouse liver at 5 to 10 uCi, iv after 2 mins; format: ADME, organism-based; conditions: in vivo; summary of the method: as §1
Kidney [28] = assay: Biodistribution in ICR mouse kidney at 5 to 10 uCi, iv after 30 mins; format: ADME, organism-based; conditions: in vivo, 0.5 h; summary of the method: as §1
Heart [29] = assay: Biodistribution in ICR mouse heart at 5 to 10 uCi, iv after 1 hr; format: ADME, organism-based; conditions: in vivo; summary of the method: as §1
Heart [30] = assay: Biodistribution in ICR mouse heart at 5 to 10 uCi, iv after 30 mins; format: ADME, organism-based; conditions: in vivo, 0.5 h; summary of the method: as §1
[31] = Partition coefficient, log P of the compound; format: physicochemical; conditions: octanol/water
Summary of the method: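 [125I] or [18F] tracer mixed with 3 g each of 1-octanol and 0.1 M phosphate buffer pH 7.4. Vortexed 3 min at room temperature, then centrifuged 5 min. Two 0.5 g samples from each layer counted; PC is the ratio of cpm/g in octanol to cpm/g in buffer. The octanol layer was repartitioned until values were consistent.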

Muscle tissue [32] = assay: Biodistribution in ICR mouse muscle at 5 to 10 uCi, iv after 30 mins; format: ADME, organism-based; conditions: in vivo, 0.5 h; summary of the method: as §1
Blood [33] = assay: Biodistribution in ICR mouse blood at 5 to 10 uCi, iv after 2 mins; format: ADME, organism-based; conditions: in vivo; summary of the method: as §1
Lung [34] = assay: Biodistribution in ICR mouse lung at 5 to 10 uCi, iv after 30 mins; format: ADME, organism-based; conditions: in vivo, 0.5 h; summary of the method: as §1
Lung [35] = assay: Biodistribution in ICR mouse lung at 5 to 10 uCi, iv after 2 mins; format: ADME, organism-based; conditions: in vivo; summary of the method: as §1
Spleen [36] = assay: Biodistribution in ICR mouse spleen at 5 to 10 uCi, iv after 1 hr; format: ADME, organism-based; conditions: in vivo; summary of the method: as §1
Muscle tissue [37] = assay: Biodistribution in ICR mouse muscle at 5 to 10 uCi, iv after 1 hr; format: ADME, organism-based; conditions: in vivo; summary of the method: as §1
Liver [38] = assay: Biodistribution in ICR mouse liver at 5 to 10 uCi, iv after 1 hr; format: ADME, organism-based; conditions: in vivo; summary of the method: as §1
Thyroid gland [39] = assay: Biodistribution in ICR mouse thyroid at 5 to 10 uCi, iv after 1 hr; format: ADME, organism-based; conditions: in vivo; summary of the method: as §1
Kidney [40] = assay: Biodistribution in ICR mouse kidney at 5 to 10 uCi, iv after 2 hrs; format: ADME, organism-based; conditions: in vivo; summary of the method: as §1
[41] = Displacement of [125I]IMPY from beta amyloid protein plaques in Alzheimer's disease patient brain; set-up: species or system Homo sapiens
Summary of the method: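 Competition binding to pooled gray-matter homogenates from four AD brains (approximately 100 mg wet tissue/mL in PBS pH 7.4; 20–50 μg per tube). [125I]2 at 0.04–0.06 nM; inhibitors 10^-5–10^-10 M in PBS with 0.1% BSA; final volume 1 mL. Nonspecific binding with 600 nM 2. Incubated 37 °C, 2 h; GF/B filtration, gamma counting. Ki from nonlinear regression.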

CN(C)c1ccc(-c2cn(-c3ccc(OCC[18F])cc3)nn2)cc1 showed a Drug uptake (Spleen [1]) of 2.21 % ID/g, a Drug uptake (Brain [2]) of 2.53 % ID/g and a Drug uptake (Spleen [3]) of 4.04 % ID/g. It also gave a Drug uptake (Zone of skin [4]) of 1.42 % ID/g, a Drug uptake (Liver [5]) of 5.54 % ID/g and a Drug uptake (Kidney [6]) of 2.44 % ID/g. The Drug uptake (Muscle tissue [7]) was 0.73 % ID/g, the Drug uptake (Blood [8]) was 2.65 % ID/g and the Drug uptake (Zone of skin [9]) was 1.82 % ID/g. It also gave a Drug uptake (Lung [10]) of 1.79 % ID/g, a Drug uptake (Blood [11]) of 2.3 % ID/g and a Drug uptake (Thyroid gland [12]) of 1.89 % ID/g. The Drug uptake (Zone of skin [13]) was 0.51 % ID/g, the Drug uptake (Brain [14]) was 5.92 % ID/g and the Drug uptake (Kidney [15]) was 6.94 % ID/g. For the same molecule, the Drug uptake (Lung [16]) was 2.03 % ID/g, the Drug uptake (Heart [17]) was 4.25 % ID/g and the Drug uptake (Spleen [18]) was 1.43 % ID/g. For the same molecule, the Drug uptake (Blood [19]) was 2.45 % ID/g, the Drug uptake (Zone of skin [20]) was 1.72 % ID/g and the Drug uptake (Heart [21]) was 1.83 % ID/g. The Drug uptake (Brain [22]) was 2.34 % ID/g, the Drug uptake (Brain [23]) was 2.08 % ID/g and the Drug uptake (Liver [24]) was 2.69 % ID/g. The Drug uptake (Thyroid gland [25]) was 1.41 % ID/g, the Drug uptake (Muscle tissue [26]) was 1.11 % ID/g and the Drug uptake (Liver [27]) was 11.6 % ID/g. It also gave a Drug uptake (Kidney [28]) of 3.35 % ID/g, a Drug uptake (Heart [29]) of 2.02 % ID/g and a Drug uptake (Heart [30]) of 2.28 % ID/g. For the same molecule, the logP [31] was 2.7, the Drug uptake (Muscle tissue [32]) was 1.51 % ID/g and the Drug uptake (Blood [33]) was 2.63 % ID/g. The Drug uptake (Lung [34]) was 2.72 % ID/g, the Drug uptake (Lung [35]) was 5.68 % ID/g and the Drug uptake (Spleen [36]) was 1.66 % ID/g. It also gave a Drug uptake (Muscle tissue [37]) of 1.33 % ID/g, a Drug uptake (Liver [38]) of 3.52 % ID/g and a Drug uptake (Thyroid gland [39]) of 3.25 % ID/g. The Drug uptake (Kidney [40]) was 2.01 % ID/g.

For CN(C)c1ccc(-c2cn(-c3ccc(OCCC[18F])cc3)nn2)cc1, the Drug uptake (Spleen [1]) was 1.29 % ID/g, the Drug uptake (Brain [2]) was 2.84 % ID/g and the Drug uptake (Spleen [3]) was 3.98 % ID/g. The Drug uptake (Zone of skin [4]) was 0.11 % ID/g, the Drug uptake (Liver [5]) was 5.06 % ID/g and the Drug uptake (Kidney [6]) was 2.69 % ID/g. For the same molecule, the Drug uptake (Muscle tissue [7]) was 0.89 % ID/g, the Drug uptake (Blood [8]) was 1.91 % ID/g and the Drug uptake (Zone of skin [9]) was 1.41 % ID/g. For the same molecule, the Drug uptake (Lung [10]) was 0.76 % ID/g, the Drug uptake (Blood [11]) was 0.31 % ID/g and the Drug uptake (Thyroid gland [12]) was 9.62 % ID/g. The Drug uptake (Zone of skin [13]) was 0.93 % ID/g, the Drug uptake (Brain [14]) was 6.56 % ID/g and the Drug uptake (Kidney [15]) was 9.01 % ID/g. It also gave a Drug uptake (Lung [16]) of 0.88 % ID/g, a Drug uptake (Heart [17]) of 5.79 % ID/g and a Drug uptake (Spleen [18]) of 0.17 % ID/g. It also gave a Drug uptake (Blood [19]) of 0.75 % ID/g, a Drug uptake (Zone of skin [20]) of 0.41 % ID/g and a Drug uptake (Heart [21]) of 0.23 % ID/g. The Drug uptake (Brain [22]) was 1.81 % ID/g, the Drug uptake (Brain [23]) was 1.29 % ID/g and the Drug uptake (Liver [24]) was 0.76 % ID/g. The Drug uptake (Thyroid gland [25]) was 1.57 % ID/g, the Drug uptake (Muscle tissue [26]) was 0.1 % ID/g and the Drug uptake (Liver [27]) was 15.6 % ID/g. The Drug uptake (Kidney [28]) was 3.68 % ID/g, the Drug uptake (Heart [29]) was 0.69 % ID/g and the Drug uptake (Heart [30]) was 1.93 % ID/g. For the same molecule, the logP [31] was 2.7, the Drug uptake (Muscle tissue [32]) was 1.03 % ID/g and the Drug uptake (Blood [33]) was 3.23 % ID/g. The Drug uptake (Lung [34]) was 2.4 % ID/g, the Drug uptake (Lung [35]) was 7.65 % ID/g and the Drug uptake (Spleen [36]) was 0.58 % ID/g. For the same molecule, the Drug uptake (Muscle tissue [37]) was 0.36 % ID/g, the Drug uptake (Liver [38]) was 2.06 % ID/g and the Drug uptake (Thyroid gland [39]) was 16.87 % ID/g. The Drug uptake (Kidney [40]) was 0.35 % ID/g.

Molecule CN(C)c1ccc(-c2cn(-c3ccc(OCCOCCOCCO)cc3)nn2)cc1 has a pKi [41] of 7.78.

Reference: ChEMBL document CHEMBL1145427, “Quick assembly of 1,4-diphenyltriazoles as probes targeting beta-amyloid aggregates in Alzheimer's disease” (J Med Chem, 2007)
